According to ChEMBL document CHEMBL4270642, “Boronic ester-linked macrocyclic lipopeptides as serine protease inhibitors targeting Escherichia coli type I signal peptidase” (Eur J Med Chem, 2018):
≈ marks a conversion by molar mass, not a printed value.

What was measured:
[1] = Hemolytic activity in human RBC at 100 uM after 45 mins by spectrophotometric method relative to control; type: ADME, cell-based, Erythrocyte; conditions: red blood cells (erythrocytes), read-out: Activity
Summary of the method: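 Heparinized human blood; red cells washed three times in Tyrode buffer pH 7.4. Compound at 100 µM final with 1% DMSO and 50% RBC, shaken (250 rpm) 45 min at 37 °C. Cells pelleted (1000 × g, 10 min); supernatant haemoglobin at 540 nm. Percent lysis relative to buffer-only and 2% Triton X-100 controls.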

Signal peptidase I = Signal peptidase I (Escherichia coli K-12, UniProt P00803); assay: Inhibition of Escherichia coli type 1 signal peptidase lepB preincubated for 10 mins followed by Dabcyl-VGGTATAYGAFSRPGLE-(EDANS)-OH substrate addition measured after 2 hrs by FRET based assay
Summary of the method: (§1)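 EcLepB (about 50 nM estimated) preincubated 10 min with compound. Reaction started with Dabcyl/EDANS FRET peptide at 8 µM final (Km 20 µM). Fluorescence followed continuously at 535 nm, 22 °C, for 2 h. Cleavage rates plotted against inhibitor concentration; IC50 from non-linear regression of sigmoidal dose-response curves.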

Escherichia coli [2] = assay: Antibacterial activity against Escherichia coli ATCC 25922 after 16 to 20 hrs by broth microdilution method; type: functional
Summary of the method: (§2)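 Broth microdilution in cation-adjusted Mueller-Hinton II per EUCAST/CLSI; two-fold compound series 64 down to 0.25 µg/mL final. Inoculum from fresh colonies (non-selective agar, 18-24 h, 35 ± 2 °C), adjusted to 0.5 McFarland, diluted to about 5 × 10^5 CFU/mL final. Static incubation 16-20 h at 35 ± 2 °C; MIC read visually as complete growth inhibition against medium-only wells.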

Escherichia coli [3] = assay: Antibacterial activity against tolC deficient Escherichia coli CH3130 after 16 to 20 hrs by broth microdilution method; type: functional; summary of the method: as §2
Escherichia coli [4] = assay: Antibacterial activity against Escherichia coli D22 CGSG 5163 harboring Ips mutant after 16 to 20 hrs by broth microdilution method; type: functional
Summary of the method: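 Broth microdilution in cation-adjusted Mueller-Hinton II broth, following EUCAST and CLSI guidelines. Two-fold series at final concentrations 64 down to 0.25 µg/mL, with medium-only and growth controls. Inoculum from fresh colonies (18-24 h, 35 °C ± 2 °C) adjusted to 0.5 McFarland, final ≈5 × 10^5 CFU/mL. Plates incubated unshaken 16-20 h at 35 °C ± 2 °C. MIC read visually as complete inhibition of growth.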

Pseudomonas aeruginosa [5] = assay: Antibacterial activity against Pseudomonas aeruginosa PAO1 after 16 to 20 hrs by broth microdilution method; type: functional; summary of the method: as §2
Pseudomonas aeruginosa [6] = assay: Antibacterial activity against efflux defective Pseudomonas aeruginosa PAO750 after 16 to 20 hrs by broth microdilution method; type: functional; summary of the method: as §2
Klebsiella pneumoniae = assay: Antibacterial activity against Klebsiella pneumoniae ATCC 13883 after 16 to 20 hrs by broth microdilution method; type: functional; summary of the method: as §2
HepG2 = assay: Cytotoxicity against human HepG2 cells after 72 hrs by FMSA; type: cell-based; conditions: HepG2, 72 h
Summary of the method: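 HepG2 (ATCC) grown in EMEM with 10% FBS, pen/strep, 2 mM L-glutamine, used up to 20 passages. Seeded at 1000 cells/well, cultured overnight, then dosed acoustically from DMSO stocks. Eight two-fold dilutions in duplicate from top 64 or 32 µM; 72 h at 37 °C, 5% CO2. Fluorescein diacetate hydrolysis read at ex 485/em 530 nm; IC50 by non-linear regression.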

Acinetobacter baumannii = assay: Antibacterial activity against Acinetobacter baumannii ATCC 19606 after 16 to 20 hrs by broth microdilution method; type: functional; conditions: ATCC 19606 = CIP 70.34 = JCM 6841; summary of the method: as §2
Staphylococcus aureus = assay: Antibacterial activity against Staphylococcus aureus ATCC 29213 after 16 to 20 hrs by broth microdilution method; type: functional; summary of the method: as §2
[7] = molecular target: Signal peptidase I (Escherichia coli K-12) (UniProt P00803); assay: Inhibition of Escherichia coli type 1 signal peptidase lepB assessed as residual activity at 10 uM preincubated for 10 mins followed by Dabcyl-VGGTATAYGAFSRPGLE-(EDANS)-OH substrate addition measured after 2 hrs by FRET based assay (reference value: 100%); summary of the method: as §1
[8] = molecular target: Signal peptidase I (Escherichia coli K-12) (UniProt P00803); assay: Inhibition of Escherichia coli type 1 signal peptidase lepB assessed as residual activity at 5 uM preincubated for 10 mins followed by Dabcyl-VGGTATAYGAFSRPGLE-(EDANS)-OH substrate addition measured after 2 hrs by FRET based assay (reference value: 100%); summary of the method: as §1
[9] = molecular target: Signal peptidase I (Escherichia coli K-12) (UniProt P00803); assay: Inhibition of Escherichia coli type 1 signal peptidase lepB assessed as residual activity at 2.5 uM preincubated for 10 mins followed by Dabcyl-VGGTATAYGAFSRPGLE-(EDANS)-OH substrate addition measured after 2 hrs by FRET based assay (reference value: 100%); summary of the method: as §1
[10] = molecular target: Signal peptidase I (Escherichia coli K-12) (UniProt P00803); assay: Inhibition of Escherichia coli type 1 signal peptidase lepB assessed as residual activity at 1.25 uM preincubated for 10 mins followed by Dabcyl-VGGTATAYGAFSRPGLE-(EDANS)-OH substrate addition measured after 2 hrs by FRET based assay (reference value: 100%); summary of the method: as §1
[11] = molecular target: Signal peptidase I (Escherichia coli K-12) (UniProt P00803); assay: Inhibition of Escherichia coli type 1 signal peptidase lepB assessed as residual activity at 0.625 uM preincubated for 10 mins followed by Dabcyl-VGGTATAYGAFSRPGLE-(EDANS)-OH substrate addition measured after 2 hrs by FRET based assay (reference value: 100%); summary of the method: as §1
[12] = molecular target: Signal peptidase I (Escherichia coli K-12) (UniProt P00803); assay: Inhibition of Escherichia coli type 1 signal peptidase lepB assessed as residual activity at 0.3125 uM preincubated for 10 mins followed by Dabcyl-VGGTATAYGAFSRPGLE-(EDANS)-OH substrate addition measured after 2 hrs by FRET based assay (reference value: 100%); summary of the method: as §1
[13] = molecular target: Signal peptidase I (Escherichia coli K-12) (UniProt P00803); assay: Inhibition of Escherichia coli type 1 signal peptidase lepB assessed as residual activity at 0.1563 uM preincubated for 10 mins followed by Dabcyl-VGGTATAYGAFSRPGLE-(EDANS)-OH substrate addition measured after 2 hrs by FRET based assay (reference value: 100%); summary of the method: as §1
[14] = molecular target: Signal peptidase I (Escherichia coli K-12) (UniProt P00803); assay: Inhibition of Escherichia coli type 1 signal peptidase lepB assessed as residual activity at 0.0781 uM preincubated for 10 mins followed by Dabcyl-VGGTATAYGAFSRPGLE-(EDANS)-OH substrate addition measured after 2 hrs by FRET based assay (reference value: 100%); summary of the method: as §1
[15] = molecular target: Signal peptidase I (Escherichia coli K-12) (UniProt P00803); assay: Inhibition of Escherichia coli type 1 signal peptidase lepB assessed as residual activity at 0.0391 uM preincubated for 10 mins followed by Dabcyl-VGGTATAYGAFSRPGLE-(EDANS)-OH substrate addition measured after 2 hrs by FRET based assay (reference value: 100%); summary of the method: as §1
[16] = molecular target: Signal peptidase I (Escherichia coli K-12) (UniProt P00803); assay: Inhibition of Escherichia coli type 1 signal peptidase lepB assessed as residual activity at 0.0195 uM preincubated for 10 mins followed by Dabcyl-VGGTATAYGAFSRPGLE-(EDANS)-OH substrate addition measured after 2 hrs by FRET based assay (reference value: 100%); summary of the method: as §1
[17] = molecular target: Signal peptidase I (Escherichia coli K-12) (UniProt P00803); assay: Inhibition of Escherichia coli type 1 signal peptidase lepB assessed as residual activity at 0.0098 uM preincubated for 10 mins followed by Dabcyl-VGGTATAYGAFSRPGLE-(EDANS)-OH substrate addition measured after 2 hrs by FRET based assay (reference value: 100%); summary of the method: as §1
[18] = molecular target: Signal peptidase I (Escherichia coli K-12) (UniProt P00803); assay: Inhibition of Escherichia coli type 1 signal peptidase lepB assessed as residual activity at 0.0049 uM preincubated for 10 mins followed by Dabcyl-VGGTATAYGAFSRPGLE-(EDANS)-OH substrate addition measured after 2 hrs by FRET based assay (reference value: 100%); summary of the method: as §1
[19] = molecular target: Signal peptidase I (Escherichia coli K-12) (UniProt P00803); assay: Inhibition of Escherichia coli type 1 signal peptidase lepB assessed as residual activity at 0.0024 uM preincubated for 10 mins followed by Dabcyl-VGGTATAYGAFSRPGLE-(EDANS)-OH substrate addition measured after 2 hrs by FRET based assay (reference value: 100%); summary of the method: as §1
[20] = molecular target: Signal peptidase I (Escherichia coli K-12) (UniProt P00803); assay: Inhibition of Escherichia coli type 1 signal peptidase lepB assessed as residual activity at 0.0012 uM preincubated for 10 mins followed by Dabcyl-VGGTATAYGAFSRPGLE-(EDANS)-OH substrate addition measured after 2 hrs by FRET based assay (reference value: 100%); summary of the method: as §1
[21] = molecular target: Signal peptidase I (Escherichia coli K-12) (UniProt P00803); assay: Inhibition of Escherichia coli type 1 signal peptidase lepB assessed as residual activity at 0.0006 uM preincubated for 10 mins followed by Dabcyl-VGGTATAYGAFSRPGLE-(EDANS)-OH substrate addition measured after 2 hrs by FRET based assay (reference value: 100%); summary of the method: as §1

Chain of Signal peptidase I (P00803 whole entry): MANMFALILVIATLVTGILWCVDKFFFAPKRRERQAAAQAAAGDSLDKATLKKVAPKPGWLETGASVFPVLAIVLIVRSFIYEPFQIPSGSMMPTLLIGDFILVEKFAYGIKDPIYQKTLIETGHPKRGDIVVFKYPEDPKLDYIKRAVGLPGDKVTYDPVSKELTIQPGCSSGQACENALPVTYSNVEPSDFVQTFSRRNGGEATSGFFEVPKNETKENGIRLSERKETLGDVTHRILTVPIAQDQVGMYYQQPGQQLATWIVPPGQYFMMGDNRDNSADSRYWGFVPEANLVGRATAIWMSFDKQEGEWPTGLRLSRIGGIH
Chain of Signal peptidase I (Escherichia coli K-12) (P00803 whole entry): as above

SMILES | hemolysis at 0.75 h, 100 µM [1] [%] | IC50 (Signal peptidase I) [µM] | MIC (Escherichia coli [2]) [µg/mL] | MIC (Escherichia coli [3]) [µg/mL] | MIC (Escherichia coli [4]) [µg/mL] | MIC (Pseudomonas aeruginosa [5]) [µg/mL] | MIC (Pseudomonas aeruginosa [6]) [µg/mL] | MIC (Klebsiella pneumoniae) [µg/mL] | IC50 (HepG2) [µM] | MIC (Acinetobacter baumannii) [µg/mL] | MIC (Staphylococcus aureus) [µg/mL] | Activity [7] [%] | Activity [8] [%] | Activity [9] [%] | Activity [10] [%] | Activity [11] [%] | Activity [12] [%] | Activity [13] [%] | Activity [14] [%] | Activity [15] [%] | further results
CCCCCCc1ccc(-c2ccc(C(=O)N[C@@H](CCCN)C(=O)N[C@H](C(=O)N[C@@H](C)C(=O)N[C@H]3Cc4cn(nn4)CCN4C[C@@H]5OB(O[C@@H]5C4)[C@H](C)NC3=O)[C@@H](C)O)cc2)cc1 | 10.1 | 0.104 | 64 (≈ 73.5 µM) | 16 (≈ 18.4 µM) | 32 (≈ 36.7 µM) | > 64 | > 64 | 64 (≈ 73.5 µM) | 9.5 | 32 (≈ 36.7 µM) | 32 (≈ 36.7 µM) | 17.8 | 26.7 | 29.8 | 32.9 | 36.3 | 38.8 | 47.2 | 61.4 | 63.8 | Activity [16]: 71.3%; Activity [17]: 77.9%; Activity [18]: 77%; Activity [19]: 79.9%; Activity [20]: 80.6%; Activity [21]: 97.3%
C[C@@H]1NC(=O)[C@@H](NC(=O)[C@H](C)NC(=O)[C@@H](NC(=O)[C@H](CCCN)NC(=O)c2ccc(-c3ccccc3)cc2)[C@@H](C)O)Cc2cn(nn2)CCO[C@@H]2C[C@@H]3OB1O[C@@H]3C2 | 0.2 | 0.072 | > 64 | > 64 | > 64 | > 64 | > 64 | > 64 | > 64 | > 64 | > 64 | 7.2 | 9.7 | 9.9 | 10.6 | 11.8 | 12 | 26.4 | 48.6 | 68.9 | Activity [16]: 83.8%; Activity [17]: 88.3%; Activity [18]: 84.9%; Activity [19]: 94.6%; Activity [20]: 100%
C[C@@H]1NC(=O)[C@@H](NC(=O)[C@H](C)NC(=O)[C@@H](NC(=O)[C@H](CCCN)NC(=O)c2ccc(=O)n(-c3ccccc3)c2)[C@@H](C)O)Cc2cn(nn2)CCO[C@@H]2C[C@@H]3OB1O[C@@H]3C2 | 0.04 | 1.66 | > 64 | > 64 | > 64 | > 64 | > 64 | > 64 | > 64 | > 64 | > 64 | 10.4 | 26.8 | 42.8 | 62.1 | 66.9 | 69.5 | 105 | 100 | 91.6 | Activity [16]: 104%; Activity [17]: 101%; Activity [18]: 97.5%; Activity [19]: 82.4%; Activity [20]: 84.6%
C[C@@H]1NC(=O)[C@@H](NC(=O)[C@H](C)NC(=O)[C@@H](NC(=O)[C@H](CCCN)NC(=O)C#Cc2ccc(-c3ccccc3)cc2)[C@@H](C)O)Cc2cn(nn2)CCO[C@@H]2C[C@@H]3OB1O[C@@H]3C2 | 0.01 | 0.227 | > 64 | > 64 | > 64 | > 64 | > 64 | > 64 | 28.2 | > 64 | 32 (≈ 38.8 µM) | 6.8 | 13.5 | 17.8 | 22.5 | 25.8 | 30 | 58.2 | 73.1 | 89.3 | Activity [16]: 98.2%; Activity [17]: 99%; Activity [18]: 97.1%; Activity [19]: 106%; Activity [20]: 103%
